ChEMBL document CHEMBL5344428, “Discovery, Crystallographic Studies, and Mechanistic Investigations of Novel Phenylalanine Derivatives Bearing a Quinazolin-4-one Scaffold as Potent HIV Capsid Modulators” (J Med Chem, 2023)

Key:
[1] = tested on: Human immunodeficiency virus 1; experiment: Antiviral activity against HIV1 IIIB infected in human MT4 cells assessed as reduction in virus induced cytopathic effect measured after 5 days by MTT assay; assay type: functional, organism-based; details: Human immunodeficiency virus 1, IIIB, MT4, 120 h
Procedure, shortened: (§1)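 MT-4 cells were infected with HIV-1 IIIB or HIV-2 ROD, and cell viability was read by MTT. […] Each value was run in at least triplicate and averaged from at least three independent experiments.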

[2] = Selectivity index, ratio of CC50 for cytotoxicity against human MT4 cells to EC50 for antiviral activity against HIV2 ROD infected in human MT4 cells; assay type: toxicity, cell-based; details: read-out: Ratio CC50/EC50
Procedure, shortened: (§2)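 SI is CC50 divided by EC50. CC50 comes from MTT viability of uninfected MT-4 cells. EC50 comes from MTT-read protection of MT-4 cells infected with HIV-1 IIIB or HIV-2 ROD. Each value was run in at least triplicate.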

[3] = tested on: Human immunodeficiency virus 2; experiment: Antiviral activity against HIV2 ROD infected in human MT4 cells assessed as reduction in virus induced cytopathic effect measured after 5 days by MTT assay; assay type: functional, organism-based; details: Human immunodeficiency virus 2, ROD, MT4, 120 h; procedure, shortened: as §1
[4] = Selectivity ratio of EC50 for antiviral activity against HIV1 IIIB infected in human MT4 cells to EC50 for antiviral activity against HIV2 ROD infected in human MT4 cells; assay type: toxicity, cell-based
Procedure, shortened: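 Ratio is EC50 against HIV-1 IIIB divided by EC50 against HIV-2 ROD. Both EC50 values come from MTT-read protection of infected MT-4 cells.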

[5] = Cytotoxicity against human MT4 cells assessed as reduction in cell viability incubated for 5 days by MTT assay; assay type: toxicity, cell-based; details: MT4 cells, time 5 day
Procedure, shortened: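 Uninfected MT-4 cells were exposed to compound, and viability was read by the MTT method. […] Each value was run in at least triplicate and averaged from at least three independent experiments.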

[6] = Selectivity index, ratio of CC50 for cytotoxicity against human MT4 cells to EC50 for antiviral activity against HIV1 IIIB infected in human MT4 cells; assay type: toxicity, cell-based; details: read-out: Ratio CC50/EC50; procedure, shortened: as §2

Structure (SMILES)	EC50 [1] [µM]	selectivity ratio [2]	EC50 [3] [µM]	Ratio EC50 [4]	CC50 at 120 h [5] [µM]	selectivity ratio [6]
COc1ccc(N(C)C(=O)[C@H](Cc2ccccc2)NC(=O)Cn2ccc(NC(=O)c3ccc(F)cc3)cc2=O)cc1	> 34.8	2.15	16.2	> 2.15	34.8	–
COc1ccc(-n2c(SCC(F)F)nnc2[C@H](Cc2ccccc2)NC(=O)Cc2c(C)[nH]c3ccccc23)cc1	2.54	3	7.33	0.35	24.4	10
COc1ccc(N(C)C(=O)[C@H](Cc2cc(F)cc(F)c2)NC(=O)CN(C(=O)Cc2c(C)[nH]c3ccccc23)C2CC2)cc1	3.08	6	17.3	0.18	112	36
COC(=O)CSc1nnc([C@H](Cc2ccccc2)NC(=O)Cc2c(C)[nH]c3ccccc23)n1-c1ccc(OC)cc1	3.01	12	6.59	0.46	82.3	27
COc1ccc(-n2c(SCC(N)=O)nnc2[C@H](Cc2ccccc2)NC(=O)Cc2c(C)[nH]c3ccccc23)cc1	0.88	32	3.74	0.24	118	135
COc1ccc(N(C)C(=O)[C@H](Cc2ccccc2)NC(=O)Cn2ccc(NC(=O)c3ccc(C)cc3)cc2=O)cc1	25.6	2.85	20.5	1.25	58.3	2.28
COc1ccc(N(C)C(=O)[C@H](Cc2cc(F)cc(F)c2)NC(=O)CN(Cc2ccccc2)C(=O)Cc2c(C)[nH]c3ccccc23)cc1	2.77	4	6.52	0.42	28.6	10
COc1ccc(N(C)C(=O)[C@H](Cc2cc(F)cc(F)c2)NC(=O)CN(Cc2ccc(C#N)cc2)C(=O)Cc2cccc3ccccc23)cc1	> 189	> 82	2.3	82.32	> 189	–
COc1ccc(-n2c([C@H](Cc3ccccc3)NC(=O)CN3CCN(S(=O)(=O)c4ccc([N+](=O)[O-])cc4)CC3)nc3cc(F)ccc3c2=O)cc1	1.99	> 312	0.56	3.55	> 175	> 88
COc1ccc(N(C)C(=O)[C@H](Cc2ccccc2)NC(=O)Cn2ccc(NC(=O)c3ccccc3)cc2=O)cc1	16.8	17.8	4.86	3.46	86.5	5.15
COc1ccc(-n2c([C@H](Cc3ccccc3)NC(=O)CN3CCN(S(=O)(=O)c4ccc(N)cc4)CC3)nc3ccccc3c2=O)cc1	0.64	> 1250	0.15	4.27	> 187	> 291
COc1ccc(N(C)C(=O)[C@H](Cc2ccccc2)NC(=O)CN2CCN(C(=O)Cc3c[nH]c4ccc(Br)cc34)CC2=O)cc1	> 16.4	< 1	> 16.4	–	16.4	< 1
COc1ccc(N(C)C(=O)[C@H](Cc2cc(F)cc(F)c2)NC(=O)CN2CCN(C(=O)Cc3c[nH]c4ccc(Br)cc34)CC2=O)cc1	> 3.15	< 1	> 3.15	–	3.15	< 1
COc1ccc(N(C)C(=O)[C@H](Cc2cc(F)cc(F)c2)NC(=O)CN2CCN(C(=O)Cc3c[nH]c4ccc(OC)cc34)CC2=O)cc1	> 15.9	< 1	> 15.9	–	15.9	< 1
